Measured values published in publication PMC2196299 (The Journal of Experimental Medicine, 1997).

Key:
[1] = molecular target: T1, murine TAP (Mus musculus, UniProt P21958+P36371); conditions: cited from earlier work
T1 sequence (P21958 1-724): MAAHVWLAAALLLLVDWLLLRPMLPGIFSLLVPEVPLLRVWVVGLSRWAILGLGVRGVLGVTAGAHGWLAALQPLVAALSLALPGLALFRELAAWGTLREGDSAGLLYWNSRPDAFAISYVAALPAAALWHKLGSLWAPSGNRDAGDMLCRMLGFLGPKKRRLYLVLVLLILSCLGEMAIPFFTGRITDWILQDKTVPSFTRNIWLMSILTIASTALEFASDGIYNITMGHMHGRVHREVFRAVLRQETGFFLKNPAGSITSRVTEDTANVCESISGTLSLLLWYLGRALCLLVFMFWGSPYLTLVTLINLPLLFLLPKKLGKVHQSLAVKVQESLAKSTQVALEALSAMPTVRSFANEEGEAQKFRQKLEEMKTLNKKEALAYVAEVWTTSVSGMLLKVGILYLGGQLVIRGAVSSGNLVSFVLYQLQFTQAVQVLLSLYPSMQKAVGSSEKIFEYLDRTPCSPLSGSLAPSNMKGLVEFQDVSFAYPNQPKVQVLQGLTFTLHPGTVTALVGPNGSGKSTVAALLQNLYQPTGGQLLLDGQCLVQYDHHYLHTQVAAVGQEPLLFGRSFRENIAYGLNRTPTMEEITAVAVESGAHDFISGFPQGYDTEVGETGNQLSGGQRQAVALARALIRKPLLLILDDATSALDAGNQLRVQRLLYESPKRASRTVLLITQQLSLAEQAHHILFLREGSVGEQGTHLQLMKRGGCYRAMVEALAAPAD
T1 sequence (P36371 1-702): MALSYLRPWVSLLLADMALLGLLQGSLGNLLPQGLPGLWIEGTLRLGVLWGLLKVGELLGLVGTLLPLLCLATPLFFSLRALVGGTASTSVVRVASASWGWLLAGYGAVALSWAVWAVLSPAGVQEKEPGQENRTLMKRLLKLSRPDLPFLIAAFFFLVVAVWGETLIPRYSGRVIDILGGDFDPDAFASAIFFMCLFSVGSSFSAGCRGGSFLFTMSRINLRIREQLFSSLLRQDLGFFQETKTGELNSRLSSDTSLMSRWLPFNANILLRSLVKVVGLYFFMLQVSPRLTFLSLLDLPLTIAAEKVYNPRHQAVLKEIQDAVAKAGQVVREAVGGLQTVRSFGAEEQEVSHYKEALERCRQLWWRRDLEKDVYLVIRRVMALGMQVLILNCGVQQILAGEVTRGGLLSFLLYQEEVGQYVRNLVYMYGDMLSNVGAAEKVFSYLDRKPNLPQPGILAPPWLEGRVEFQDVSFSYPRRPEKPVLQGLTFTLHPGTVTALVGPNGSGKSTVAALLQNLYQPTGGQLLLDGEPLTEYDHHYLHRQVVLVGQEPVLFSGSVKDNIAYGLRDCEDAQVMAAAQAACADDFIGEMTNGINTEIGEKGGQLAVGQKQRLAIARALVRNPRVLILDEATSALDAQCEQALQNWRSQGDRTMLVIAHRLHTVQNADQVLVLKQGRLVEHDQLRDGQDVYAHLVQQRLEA

[2] = molecular target: T2, human TAP (Homo sapiens, UniProt Q03518+Q03519); test: TAP-dependent peptide translocation assay in SLO-permeabilized human cells; type: cell-based
T2 sequence (Q03518 1-748): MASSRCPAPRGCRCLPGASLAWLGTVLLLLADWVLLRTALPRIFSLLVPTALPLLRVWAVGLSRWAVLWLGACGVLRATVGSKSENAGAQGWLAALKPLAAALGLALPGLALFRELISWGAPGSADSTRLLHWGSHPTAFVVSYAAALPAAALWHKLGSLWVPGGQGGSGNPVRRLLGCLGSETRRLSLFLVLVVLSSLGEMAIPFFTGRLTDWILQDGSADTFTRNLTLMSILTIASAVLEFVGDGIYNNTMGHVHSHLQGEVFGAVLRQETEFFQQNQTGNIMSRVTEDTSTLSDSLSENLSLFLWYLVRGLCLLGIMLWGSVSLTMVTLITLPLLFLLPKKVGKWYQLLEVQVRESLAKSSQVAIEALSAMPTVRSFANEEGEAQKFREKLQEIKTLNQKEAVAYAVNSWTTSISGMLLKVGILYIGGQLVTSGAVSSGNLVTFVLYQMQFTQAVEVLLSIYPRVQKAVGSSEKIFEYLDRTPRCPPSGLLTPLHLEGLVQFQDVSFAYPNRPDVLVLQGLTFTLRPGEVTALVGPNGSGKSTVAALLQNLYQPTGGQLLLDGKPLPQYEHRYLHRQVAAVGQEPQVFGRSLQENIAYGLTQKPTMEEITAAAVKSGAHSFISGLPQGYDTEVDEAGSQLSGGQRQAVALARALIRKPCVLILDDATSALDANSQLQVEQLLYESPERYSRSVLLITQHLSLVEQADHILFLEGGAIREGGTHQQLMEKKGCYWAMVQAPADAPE
T2 sequence (Q03519 1-686): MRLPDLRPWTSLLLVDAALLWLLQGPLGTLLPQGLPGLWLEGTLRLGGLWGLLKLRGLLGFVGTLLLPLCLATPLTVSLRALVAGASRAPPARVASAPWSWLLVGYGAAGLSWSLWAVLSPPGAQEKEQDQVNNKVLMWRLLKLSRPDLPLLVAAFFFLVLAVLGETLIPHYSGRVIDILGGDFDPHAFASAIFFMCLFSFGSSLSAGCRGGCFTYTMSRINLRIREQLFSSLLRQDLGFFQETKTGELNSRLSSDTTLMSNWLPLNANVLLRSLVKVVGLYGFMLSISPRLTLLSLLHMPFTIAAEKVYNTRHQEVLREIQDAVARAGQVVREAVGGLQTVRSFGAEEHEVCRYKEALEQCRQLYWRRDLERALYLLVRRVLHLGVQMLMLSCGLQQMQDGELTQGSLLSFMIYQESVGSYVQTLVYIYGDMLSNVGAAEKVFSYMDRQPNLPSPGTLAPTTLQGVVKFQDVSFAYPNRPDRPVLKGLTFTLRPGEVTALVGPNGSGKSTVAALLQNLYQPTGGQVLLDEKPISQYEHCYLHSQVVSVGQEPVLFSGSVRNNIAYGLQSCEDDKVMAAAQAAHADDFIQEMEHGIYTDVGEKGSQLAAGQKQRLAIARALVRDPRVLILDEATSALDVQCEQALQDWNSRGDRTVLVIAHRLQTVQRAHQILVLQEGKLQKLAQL
In short: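 Hmy2.C1R cells washed in KCl/Hepes transport buffer (pH 7.3) at 4°C, then permeabilized with streptolysin O (2 U/ml, 10 min, 37°C). 10^6 cells/sample incubated 10 min at 37°C with chloramine T-iodinated peptide library, ATP-generating system and test compound (3.3 μM, or a concentration series). Stopped with ice-cold EDTA/azide buffer, NP-40 lysed, Con A–Sepharose capture, γ counting. Percent of no-inhibitor transport, duplicates.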

[3] = molecular target: T3, human TAP1+2 (Homo sapiens, UniProt Q03518+Q03519); type: binding
T3 sequence (Q03518 1-748): T2 sequence (Q03518 1-748)
T3 sequence (Q03519 1-686): T2 sequence (Q03519 1-686)

| Substance | ability to block or inhibit mouse TAP [1] | TAP subunits labeled by cross-linking [3] | other results |
| --- | --- | --- | --- |
| ICP47: herpes simplex virus immediate early protein, 87–amino acid cytosolic polypeptide, inhibitor of TAP | inability |  |  |
| 1–35: peptide corresponding to residues 1–35 of ICP47 |  |  | concentration at which full inhibition had just been reached ([2]; human cell line Hmy2.C1R, chosen for the alanine scan, Fig. 3 D): 3.3 µM |
| N-acetylated ICP47-1–53: ICP47-1–53 N-acetylated on the resin |  |  | effect of N-acetylation on the ability to inhibit TAP ([2]; human cell line Hmy2.C1R, compared with 1–53 polypeptide, Fig. 3 E): no effect |
| rICP47: recombinant ICP47 from HSV-1 | unable to block |  |  |
| ^125I-labeled Tyr21 1–35 polypeptide: 1–35 polypeptide labeled with 125I at Tyr 21 |  | only TAP1 crosslinks |  |
| 1–35 Tpa: 1–35-mer polypeptide with photoactivable phenylalanine analogue Tpa coupled to its NH2 terminus |  | Both TAP1 and TAP2 subunits were photolabeled | block of TAP function compared with the unmodified 1–35 polypeptide ([2]; data not shown): less efficiently |
